Assay results taken from PMC6944222 (Toxicological Sciences, 2019).

Assays:
[1] = IVIVE of total hepatic intrinsic clearance; type: in vitro ADME, human; details: for Hepatic CLint_vivo: model estimated; for total CLint_vivo estimated with HLMs and cytosol (subcellular fraction): subcellular fraction-based IVIVE
Procedure, shortened: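 Pooled human liver microsomes and cytosol from 150 adults (75 male, 75 female). […] In vitro CLint was scaled to the in vivo hepatic value using microsomal or cytosolic protein content and liver weight. Enzyme ontogeny was expressed as a fraction of adult expression.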

[2] = stated as known, no reference given; cited from earlier work
[3] = ref Willemin et al. (2015); cited from earlier work
[4] = tested on: expressed human CYP and CES enzymes; type: in vitro ADME; details: for total in vivo CLint estimated with expressed enzymes: expressed enzyme-based IVIVE; for metabolism profile (enzymes responsible): human hepatic CYP and CES enzymes

Row | SMILES | Hepatic CLint_vivo ([1]; person five) [L/h] | Hepatic CLint_vivo ([1]; person four) [L/h] | Hepatic CLint_vivo ([1]; person one) [L/h] | Hepatic CLint_vivo ([1]; person six) [L/h] | Hepatic CLint_vivo ([1]; person three) [L/h] | Hepatic CLint_vivo ([1]; person two) [L/h] | total CLint_vivo estimated with HLMs and cytosol (subcellular fraction) [1] | log Kow [2] | in vivo CLint in cryopreserved hepatocytes [3] [l/h/kg liver] | contribution of CES enzymes to human hepatic metabolism ([4]; IVIVE of expressed enzyme data) | total in vivo CLint estimated with expressed enzymes [4] | metabolism profile (enzymes responsible) [4]
1 | CC1(C)[C@H](C(=O)OCc2cccc(Oc3ccccc3)c2)[C@@H]1C=C(Cl)Cl [CPM, cis-permethrin] | 186 | 115 | 34 | 217 | 51 | 20 | 6,68 l/h/kg liver | 6.1 | 60 | more than 70% | 70,481 l/h/kg liver | metabolized by CYP and CES enzymes
2 | CC1(C)[C@H](C(=O)O[C@H](C#N)c2cccc(Oc3ccccc3)c2)[C@@H]1C=C(Br)Br [DLM, deltamethrin] | 2066 | 1282 | 375 | 2417 | 565 | 224 | 7,418 l/h/kg liver | 4.61 | – | – | 36,782 l/h/kg liver | –
3 | Cc1c(COC(=O)[C@@H]2[C@H](/C=C(\Cl)C(F)(F)F)C2(C)C)cccc1-c1ccccc1 (racemic) [Bifenthrin, bifenthrin] | 58 | 36 | 10 | 67 | 16 | 5 | – | – | – | – | 145 l/h/kg liver | metabolized only by CYP enzymes
